# Source: ChEMBL document CHEMBL5058577, “EUbOPEN Chemogenomics Library 2 (Multiplex)” (2022)
# Tested on: U2OS
# Experiment: Multiplex assay against U2OS
# Assay type: toxicity, cell-based
# Conditions: human
# Outline: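 Cells stained live at seeding with Hoechst33342, BioTracker Green Microtubule Cytoskeleton Dye, MitoTracker Red and Annexin V Alexa Fluor 680 were imaged on a CQ1 microscope at 37°C and 5% CO2 after compound addition. Their classification by CellPathfinder machine-learning gating ran from Hoechst high-intensity objects versus normal cells, to healthy, pyknosed or fragmented nuclei among normal cells, to mitotic or apoptotic among pyknosed cells. Tubulin, mitochondrial-mass and membrane-permeability phenotypes are per cents of healthy-nucleus cells.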
# [1] = 12 h, 1 µM, compound concentration 1 uM, replicate 1
# [2] = 12 h, 1 µM, compound concentration 1 uM, replicate 2
# [3] = 12 h, 10 µM, compound concentration 10 uM, replicate 1
# [4] = 12 h, 10 µM, compound concentration 10 uM, replicate 2
# [5] = 24 h, 1 µM, compound concentration 1 uM, replicate 1
# [6] = 24 h, 1 µM, compound concentration 1 uM, replicate 2
# [7] = 24 h, 10 µM, compound concentration 10 uM, replicate 1
# [8] = 24 h, 10 µM, compound concentration 10 uM, replicate 2
# [9] = 48 h, 1 µM, compound concentration 1 uM, replicate 1
# [10] = 48 h, 1 µM, compound concentration 1 uM, replicate 2
# [11] = 48 h, 10 µM, compound concentration 10 uM, replicate 1
# [12] = 48 h, 10 µM, compound concentration 10 uM, replicate 2
structure (smiles),measurement,setting,value
Cc1ccccc1C(=O)Nc1ccc(C(=O)N2CCCC(N(C)C)c3ccccc32)cc1.Cl (stereo not drawn),Population Apoptotic (%),[1],91%
same,Population Fragmented Nuclei (%),[1],20%
same,Population Healthy Nuclei (%),[1],70%
same,Population Hoechst High Intensity Objects (%),[1],1%
same,Population Membrane Permeable-Phenotype (%),[1],5%
same,Population Mitochondria Different-Phenotype (%),[1],3%
same,Population Mitotic Cells (%),[1],8%
same,Population Normal (%),[1],98%
same,Population Pyknosed Nuclei (%),[1],8%
same,Population Tubulin-Different-Phenotype (%),[1],4%
same,Total Cell Count,[1],282
same,Population Apoptotic (%),[2],77%
same,Population Fragmented Nuclei (%),[2],14%
same,Population Healthy Nuclei (%),[2],79%
same,Population Membrane Permeable-Phenotype (%),[2],4%
same,Population Mitochondria Different-Phenotype (%),[2],5%
same,Population Mitotic Cells (%),[2],22%
same,Population Pyknosed Nuclei (%),[2],5%
same,Population Tubulin-Different-Phenotype (%),[2],1%
same,Total Cell Count,[2],157
same,Population Apoptotic (%),[3],59%
same,Population Fragmented Nuclei (%),[3],18%
same,Population Healthy Nuclei (%),[3],55%
same,Population Hoechst High Intensity Objects (%),[3],4%
same,Population Membrane Permeable-Phenotype (%),[3],14%
same,Population Mitochondria Different-Phenotype (%),[3],11%
same,Population Mitotic Cells (%),[3],40%
same,Population Normal (%),[3],95%
same,Population Pyknosed Nuclei (%),[3],25%
same,Population Tubulin-Different-Phenotype (%),[3],8%
same,Total Cell Count,[3],213
same,Population Apoptotic (%),[4],56%
same,Population Healthy Nuclei (%),[4],62%
same,Population Hoechst High Intensity Objects (%),[4],1%
same,Population Membrane Permeable-Phenotype (%),[4],15%
same,Population Mitochondria Different-Phenotype (%),[4],25%
same,Population Mitotic Cells (%),[4],43%
same,Population Normal (%),[4],98%
same,Population Pyknosed Nuclei (%),[4],19%
same,Population Tubulin-Different-Phenotype (%),[4],15%
same,Total Cell Count,[4],83
same,Population Apoptotic (%),[5],88%
same,Population Fragmented Nuclei (%),[5],18%
same,Population Healthy Nuclei (%),[5],70%
same,Population Hoechst High Intensity Objects (%),[5],0%
same,Population Membrane Permeable-Phenotype (%),[5],6%
same,Population Mitochondria Different-Phenotype (%),[5],3%
same,Population Mitotic Cells (%),[5],11%
same,Population Normal (%),[5],99%
same,Population Pyknosed Nuclei (%),[5],10%
same,Population Tubulin-Different-Phenotype (%),[5],4%
same,Total Cell Count,[5],333
same,Population Apoptotic (%),[6],66%
same,Population Fragmented Nuclei (%),[6],13%
same,Population Healthy Nuclei (%),[6],77%
same,Population Hoechst High Intensity Objects (%),[6],1%
same,Population Membrane Permeable-Phenotype (%),[6],5%
same,Population Mitochondria Different-Phenotype (%),[6],4%
same,Population Mitotic Cells (%),[6],33%
same,Population Normal (%),[6],98%
same,Population Pyknosed Nuclei (%),[6],9%
same,Population Tubulin-Different-Phenotype (%),[6],3%
same,Total Cell Count,[6],192
same,Population Apoptotic (%),[7],71%
same,Population Fragmented Nuclei (%),[7],16%
same,Population Healthy Nuclei (%),[7],51%
same,Population Hoechst High Intensity Objects (%),[7],4%
same,Population Membrane Permeable-Phenotype (%),[7],16%
same,Population Mitochondria Different-Phenotype (%),[7],14%
same,Population Mitotic Cells (%),[7],28%
same,Population Normal (%),[7],95%
same,Population Pyknosed Nuclei (%),[7],31%
same,Population Tubulin-Different-Phenotype (%),[7],6%
same,Total Cell Count,[7],211
same,Population Apoptotic (%),[8],46%
same,Population Fragmented Nuclei (%),[8],27%
same,Population Healthy Nuclei (%),[8],53%
same,Population Hoechst High Intensity Objects (%),[8],5%
same,Population Membrane Permeable-Phenotype (%),[8],18%
same,Population Mitochondria Different-Phenotype (%),[8],18%
same,Population Mitotic Cells (%),[8],53%
same,Population Normal (%),[8],94%
same,Population Pyknosed Nuclei (%),[8],18%
same,Population Tubulin-Different-Phenotype (%),[8],18%
same,Total Cell Count,[8],73
same,Population Apoptotic (%),[9],85%
same,Population Fragmented Nuclei (%),[9],14%
same,Population Healthy Nuclei (%),[9],71%
same,Population Hoechst High Intensity Objects (%),[9],1%
same,Population Membrane Permeable-Phenotype (%),[9],5%
same,Population Mitochondria Different-Phenotype (%),[9],3%
same,Population Mitotic Cells (%),[9],14%
same,Population Normal (%),[9],98%
same,Population Pyknosed Nuclei (%),[9],13%
same,Population Tubulin-Different-Phenotype (%),[9],3%
same,Total Cell Count,[9],414
same,Population Apoptotic (%),[10],83%
same,Population Fragmented Nuclei (%),[10],15%
same,Population Healthy Nuclei (%),[10],72%
same,Population Membrane Permeable-Phenotype (%),[10],7%
same,Population Mitochondria Different-Phenotype (%),[10],5%
same,Population Mitotic Cells (%),[10],16%
same,Population Pyknosed Nuclei (%),[10],12%
same,Population Tubulin-Different-Phenotype (%),[10],4%
same,Total Cell Count,[10],248
same,Population Apoptotic (%),[11],71%
same,Population Fragmented Nuclei (%),[11],28%
same,Population Healthy Nuclei (%),[11],43%
same,Population Hoechst High Intensity Objects (%),[11],8%
same,Population Membrane Permeable-Phenotype (%),[11],17%
same,Population Mitochondria Different-Phenotype (%),[11],8%
same,Population Mitotic Cells (%),[11],28%
same,Population Normal (%),[11],91%
same,Population Pyknosed Nuclei (%),[11],28%
same,Population Tubulin-Different-Phenotype (%),[11],7%
same,Total Cell Count,[11],206
same,Population Apoptotic (%),[12],84%
same,Population Healthy Nuclei (%),[12],42%
same,Population Membrane Permeable-Phenotype (%),[12],11%
same,Population Mitochondria Different-Phenotype (%),[12],30%
same,Population Mitotic Cells (%),[12],16%
same,Population Pyknosed Nuclei (%),[12],29%
same,Population Tubulin-Different-Phenotype (%),[12],13%
same,Total Cell Count,[12],93
CC(=O)NCCc1c(Cc2ccccc2)[nH]c2ccccc12 [LUZINDOLE],Population Apoptotic (%),[1],72%
same,Population Fragmented Nuclei (%),[1],25%
same,Population Healthy Nuclei (%),[1],65%
same,Population Hoechst High Intensity Objects (%),[1],3%
same,Population Membrane Permeable-Phenotype (%),[1],3%
same,Population Mitochondria Different-Phenotype (%),[1],4%
same,Population Mitotic Cells (%),[1],27%
same,Population Normal (%),[1],96%
same,Population Pyknosed Nuclei (%),[1],9%
same,Population Tubulin-Different-Phenotype (%),[1],1%
same,Total Cell Count,[1],233
same,Population Apoptotic (%),[2],100%
same,Population Fragmented Nuclei (%),[2],19%
same,Population Healthy Nuclei (%),[2],77%
same,Population Hoechst High Intensity Objects (%),[2],2%
same,Population Membrane Permeable-Phenotype (%),[2],6%
same,Population Mitochondria Different-Phenotype (%),[2],2%
same,Population Mitotic Cells (%),[2],0%
same,Population Normal (%),[2],97%
same,Population Pyknosed Nuclei (%),[2],3%
same,Population Tubulin-Different-Phenotype (%),[2],2%
same,Total Cell Count,[2],134
same,Population Apoptotic (%),[3],81%
same,Population Fragmented Nuclei (%),[3],26%
same,Population Healthy Nuclei (%),[3],65%
same,Population Hoechst High Intensity Objects (%),[3],2%
same,Population Membrane Permeable-Phenotype (%),[3],8%
same,Population Mitochondria Different-Phenotype (%),[3],3%
same,Population Mitotic Cells (%),[3],18%
same,Population Normal (%),[3],97%
same,Population Pyknosed Nuclei (%),[3],7%
same,Population Tubulin-Different-Phenotype (%),[3],4%
same,Total Cell Count,[3],291
same,Population Apoptotic (%),[4],76%
same,Population Fragmented Nuclei (%),[4],13%
same,Population Healthy Nuclei (%),[4],78%
same,Population Hoechst High Intensity Objects (%),[4],1%
same,Population Membrane Permeable-Phenotype (%),[4],5%
same,Population Mitochondria Different-Phenotype (%),[4],2%
same,Population Mitotic Cells (%),[4],23%
same,Population Normal (%),[4],98%
same,Population Tubulin-Different-Phenotype (%),[4],3%
same,Total Cell Count,[4],179
same,Population Apoptotic (%),[5],90%
same,Population Fragmented Nuclei (%),[5],19%
same,Population Healthy Nuclei (%),[5],68%
same,Population Hoechst High Intensity Objects (%),[5],4%
same,Population Membrane Permeable-Phenotype (%),[5],2%
same,Population Mitochondria Different-Phenotype (%),[5],3%
same,Population Mitotic Cells (%),[5],10%
same,Population Normal (%),[5],95%
same,Population Pyknosed Nuclei (%),[5],12%
same,Population Tubulin-Different-Phenotype (%),[5],3%
same,Total Cell Count,[5],260
same,Population Apoptotic (%),[6],88%
same,Population Fragmented Nuclei (%),[6],18%
same,Population Healthy Nuclei (%),[6],70%
same,Population Hoechst High Intensity Objects (%),[6],0%
same,Population Membrane Permeable-Phenotype (%),[6],5%
same,Population Mitochondria Different-Phenotype (%),[6],1%
same,Population Mitotic Cells (%),[6],11%
same,Population Normal (%),[6],99%
same,Population Pyknosed Nuclei (%),[6],10%
same,Population Tubulin-Different-Phenotype (%),[6],4%
same,Total Cell Count,[6],156
same,Population Apoptotic (%),[7],88%
same,Population Fragmented Nuclei (%),[7],25%
same,Population Healthy Nuclei (%),[7],66%
same,Population Hoechst High Intensity Objects (%),[7],2%
same,Population Membrane Permeable-Phenotype (%),[7],6%
same,Population Mitochondria Different-Phenotype (%),[7],3%
same,Population Mitotic Cells (%),[7],12%
same,Population Normal (%),[7],97%
same,Population Pyknosed Nuclei (%),[7],7%
same,Population Tubulin-Different-Phenotype (%),[7],4%
same,Total Cell Count,[7],342
same,Population Apoptotic (%),[8],85%
same,Population Fragmented Nuclei (%),[8],11%
same,Population Healthy Nuclei (%),[8],80%
same,Population Hoechst High Intensity Objects (%),[8],0%
same,Population Mitochondria Different-Phenotype (%),[8],1%
same,Population Mitotic Cells (%),[8],15%
same,Population Normal (%),[8],99%
same,Population Pyknosed Nuclei (%),[8],8%
same,Population Tubulin-Different-Phenotype (%),[8],3%
same,Total Cell Count,[8],236
same,Population Apoptotic (%),[9],91%
same,Population Fragmented Nuclei (%),[9],16%
same,Population Healthy Nuclei (%),[9],74%
same,Population Hoechst High Intensity Objects (%),[9],2%
same,Population Membrane Permeable-Phenotype (%),[9],3%
same,Population Mitochondria Different-Phenotype (%),[9],2%
same,Population Mitotic Cells (%),[9],8%
same,Population Normal (%),[9],97%
same,Population Pyknosed Nuclei (%),[9],9%
same,Population Tubulin-Different-Phenotype (%),[9],2%
same,Total Cell Count,[9],395
same,Population Apoptotic (%),[10],80%
same,Population Fragmented Nuclei (%),[10],11%
same,Population Healthy Nuclei (%),[10],77%
same,Population Hoechst High Intensity Objects (%),[10],1%
same,Population Membrane Permeable-Phenotype (%),[10],8%
same,Population Mitochondria Different-Phenotype (%),[10],1%
same,Population Mitotic Cells (%),[10],20%
same,Population Normal (%),[10],98%
same,Population Pyknosed Nuclei (%),[10],11%
same,Population Tubulin-Different-Phenotype (%),[10],4%
same,Total Cell Count,[10],217
same,Population Apoptotic (%),[11],89%
same,Population Fragmented Nuclei (%),[11],21%
same,Population Healthy Nuclei (%),[11],69%
same,Population Hoechst High Intensity Objects (%),[11],2%
same,Population Membrane Permeable-Phenotype (%),[11],6%
same,Population Mitochondria Different-Phenotype (%),[11],3%
same,Population Mitotic Cells (%),[11],10%
same,Population Normal (%),[11],97%
same,Population Pyknosed Nuclei (%),[11],8%
same,Population Tubulin-Different-Phenotype (%),[11],3%
same,Total Cell Count,[11],446
same,Population Apoptotic (%),[12],100%
same,Population Fragmented Nuclei (%),[12],11%
same,Population Healthy Nuclei (%),[12],82%
same,Population Hoechst High Intensity Objects (%),[12],1%
same,Population Membrane Permeable-Phenotype (%),[12],5%
same,Population Mitochondria Different-Phenotype (%),[12],2%
same,Population Mitotic Cells (%),[12],0%
same,Population Normal (%),[12],98%
same,Population Pyknosed Nuclei (%),[12],5%
same,Total Cell Count,[12],354
